Key:
P388 = experiment: Tested in vitro for antineoplastic activity against P-388 (lymphoid neoplasm from DBA/2 mouse) tumor cell line; type: functional, cell-based
Method in brief: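 P-388 cells seeded at 1 × 10^4 cells/well in MEM–10% FCS containing graded compound concentrations. Incubated 4 days at 37 °C, 10% CO2, 98% humidity. Inhibition scored by inverted microscopy against untreated controls, which were kept in exponential growth. Mean of duplicate wells.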

HT-29 = experiment: In vitro cytotoxicity against HT-29 (human colon carcinoma) cell line.; type: functional, cell-based
SK-MEL-28 = experiment: Tested in vitro for antineoplastic activity against MEL-28 (human melanoma) tumor cell line; type: functional, cell-based
Method in brief: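 MEL-28 cells seeded at 2 × 10^4 cells/well in MEM–10% FCS containing graded compound concentrations. Incubated 4 days at 37 °C, 10% CO2, 98% humidity. Stained with crystal violet and inhibition judged against untreated controls, which were kept in exponential growth. Mean of duplicate wells.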

[1] = Selectivity index is the ratio of IC50 of P-388 cell line to that of HT-29; type: functional
A549 = experiment: In vitro cytotoxicity against A-549 (human lung carcinoma) cell line.; type: functional, cell-based

SMILES | IC50 (P388) [nM] | IC50 (HT-29; ht-29) [nM] | IC50 (SK-MEL-28) [nM] | Selectivity index [1] | IC50 (A549; a549) [nM] | IC50 (HT-29; Homo sapiens, HT-29) [nM] | IC50 (A549; Homo sapiens, A549) [nM]
CC/N=C/C1=Cc2cc3c(cc2[C@@H](c2cc(OC)c(OC)c(OC)c2)[C@@H]1C(=O)OC)OCO3 (stereo in doubt; 5) | 1100 | 2.2 | 22 | 500 | 22 | – | –
COC(=O)[C@@H]1C(/C=N/c2ccccc2)=Cc2cc3c(cc2C1c1cc(OC)c(OC)c(OC)c1)OCO3 (stereo not given in full) | 500 | – | 1200 | 25 | – | 20 | 20
COC(=O)[C@@H]1C(/C=N/c2cc(OC)c(OC)c(OC)c2)=Cc2cc3c(cc2C1c1cc(OC)c(OC)c(OC)c1)OCO3 (stereo not given in full) | 850 | – | 420 | 40 | – | 21 | 210
COC(=O)[C@@H]1C(/C=N/C2CCCCC2)=Cc2cc3c(cc2C1c1cc(OC)c(OC)c(OC)c1)OCO3 (stereo not given in full) | 2000 | – | 490 | 80 | – | 25 | 250
CC/N=C/C1=Cc2cc3c(cc2[C@@H](c2cc(OC)c(OC)c(OC)c2)[C@@H]1C(=O)OC)OCO3 (stereo in doubt; 11) | – | 34 | – | – | 110 | – | –
COC(=O)[C@@H]1C(/C=N/c2cncnc2N)=Cc2cc3c(cc2C1c1cc(OC)c(OC)c(OC)c1)OCO3 (stereo not given in full) | 1900 | – | 1000 | 83 | – | 23 | 23
CC/N=C/C1=Cc2c(cc3c(c2OC)OCO3)C(c2cc(OC)c(OC)c(OC)c2)[C@@H]1C(=O)OC (stereo not given in full) | – | – | 1000 | – | – | 100 | > 10000
COC(=O)[C@@H]1C(/C=N/c2cc(C)c(C)cc2N)=Cc2cc3c(cc2C1c1cc(OC)c(OC)c(OC)c1)OCO3 (stereo not given in full) | 900 | – | 900 | 4.5 | – | 200 | 900

— ChEMBL document CHEMBL1148485, “Synthesis and biological evaluation of new selective cytotoxic cyclolignans derived from podophyllotoxin” (J Med Chem, 2004)
